Measured values as given in ChEMBL document CHEMBL4190305, “Dioxomorpholines and Derivatives from a Marine-Facultative Aspergillus Species” (J Nat Prod, 2017).
Activity calls are given as the source filed them. The rule behind the calls is not given here.

species on record: Homo sapiens; test: Cytotoxicity against human A549/DXR cells assessed as reduction in cell viability after 72 hrs by CellTiter 96 AQueous one solution cell proliferation assay; format: functional, cell-based; settings: not given
Procedure, shortened: (§1)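 Cells seeded at 3000–4000 per well and grown 20 h, then medium replaced by 10% fetal bovine serum medium with test compound for 72 h. Viability read by MTS-type (CellTiter 96 AQueous One) absorbance at 490 nm, relative to untreated control cells; triplicate wells per condition.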

For C=CC(C)(C)c1[nH]c2ccccc2c1C[C@H](NC(=O)[C@@H](O)Cc1ccccc1)C(=O)O, which Activity is on record?
Its Activity is “Dose-dependent effect”.

C=CC(C)(C)[C@]1(C[C@H](NC(=O)[C@@H](O)Cc2ccccc2)C(=O)O)C(=O)Nc2c(O)cccc21 was tested. Which Activity did it give?
Its Activity is “Dose-dependent effect”.

For C=CC(C)(C)[C@]12Nc3c(O)cccc3[C@@]1(O)C[C@H]1C(=O)O[C@@H](Cc3ccccc3)C(=O)N12, which Activity is on record?
The Activity was “Dose-dependent effect”.

test system: SAOS-2; test: Potentiation of doxorubicin-induced cytotoxicity against p53 null human Saos2 cells assessed as decrease in cell viability at 10 uM after 72 hrs by CellTiter 96 AQueous one solution cell proliferation assay; format: functional, cell-based; settings: not given
Procedure, shortened: (§2)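 Seeded 3000–4000 cells/well, 20 h growth, then a range of doxorubicin concentrations alone or combined with 10 μM compound in 10% FBS medium for 72 h (DMSO vehicle). Viability by CellTiter 96 AQueous One at 490 nm versus untreated cells; triplicate wells, mean ± SEM of three independent experiments.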

C=CC(C)(C)c1[nH]c2ccccc2c1C[C@H](NC(=O)[C@@H](O)Cc1ccccc1)C(=O)O was tested. Which Activity did it give?
Its Activity is “Active”.

Which Activity does the source give for C=CC(C)(C)[C@]1(C[C@H](NC(=O)[C@@H](O)Cc2ccccc2)C(=O)O)C(=O)Nc2c(O)cccc21 here?
Its Activity is “Active”.

For C=CC(C)(C)[C@]12Nc3c(O)cccc3[C@@]1(O)C[C@H]1C(=O)O[C@@H](Cc3ccccc3)C(=O)N12, which Activity is on record?
The Activity was “Active”.

test system: U2OS; test: Cytotoxicity against human U2OS cells assessed as reduction in cell viability after 72 hrs by CellTiter 96 AQueous one solution cell proliferation assay; format: cell-based; settings: not given; procedure, shortened: as §1

How did the IC50 turn out when C=CC(C)(C)c1[nH]c2ccccc2c1C[C@H](NC(=O)[C@@H](O)Cc1ccccc1)C(=O)O was run?
Its IC50 is > 50 µM.

How did the IC50 turn out when C=CC(C)(C)[C@]1(C[C@H](NC(=O)[C@@H](O)Cc2ccccc2)C(=O)O)C(=O)Nc2c(O)cccc21 was run?
The IC50 was > 50 µM.

How did the IC50 turn out when C=CC(C)(C)[C@]12Nc3c(O)cccc3[C@@]1(O)C[C@H]1C(=O)O[C@@H](Cc3ccccc3)C(=O)N12 was run?
The IC50 was > 50 µM.

test system: U2OS; test: Potentiation of doxorubicin-induced cytotoxicity against human U2OS cells assessed as decrease in cell viability at 10 uM after 72 hrs by CellTiter 96 AQueous one solution cell proliferation assay; format: functional, cell-based; settings: not given; procedure, shortened: as §2

For C=CC(C)(C)c1[nH]c2ccccc2c1C[C@H](NC(=O)[C@@H](O)Cc1ccccc1)C(=O)O, which Activity is on record?
Its Activity is “Active”.

For C=CC(C)(C)[C@]1(C[C@H](NC(=O)[C@@H](O)Cc2ccccc2)C(=O)O)C(=O)Nc2c(O)cccc21, which Activity is on record?
Its Activity is “Active”.

For C=CC(C)(C)[C@]12Nc3c(O)cccc3[C@@]1(O)C[C@H]1C(=O)O[C@@H](Cc3ccccc3)C(=O)N12, which Activity is on record?
Its Activity is “Active”.

test system: A549; test: Potentiation of doxorubicin-induced cytotoxicity against human A549 cells assessed as decrease in cell viability at 10 uM after 72 hrs by CellTiter 96 AQueous one solution cell proliferation assay; format: functional, cell-based; settings: not given; procedure, shortened: as §2

With C=CC(C)(C)c1[nH]c2ccccc2c1C[C@H](NC(=O)[C@@H](O)Cc1ccccc1)C(=O)O as the molecule, how does the Activity read?
The Activity was “Active”.

Which Activity does the source give for C=CC(C)(C)[C@]1(C[C@H](NC(=O)[C@@H](O)Cc2ccccc2)C(=O)O)C(=O)Nc2c(O)cccc21 here?
The Activity was “Active”.

C=CC(C)(C)[C@]12Nc3c(O)cccc3[C@@]1(O)C[C@H]1C(=O)O[C@@H](Cc3ccccc3)C(=O)N12 was tested. Which Activity did it give?
Its Activity is “Active”.

test system: HCT-116; test: Cytotoxicity against p53 null human HCT116 cells assessed as reduction in cell viability after 72 hrs by CellTiter 96 AQueous one solution cell proliferation assay; format: cell-based; settings: HCT-116, 72 h; procedure, shortened: as §1

How did the IC50 turn out when C=CC(C)(C)c1[nH]c2ccccc2c1C[C@H](NC(=O)[C@@H](O)Cc1ccccc1)C(=O)O was run?
Its IC50 is > 50 µM.

How did the IC50 turn out when C=CC(C)(C)[C@]1(C[C@H](NC(=O)[C@@H](O)Cc2ccccc2)C(=O)O)C(=O)Nc2c(O)cccc21 was run?
The IC50 was > 50 µM.

C=CC(C)(C)[C@]12Nc3c(O)cccc3[C@@]1(O)C[C@H]1C(=O)O[C@@H](Cc3ccccc3)C(=O)N12 was tested. Which IC50 did it give?
The IC50 was > 50 µM.

test system: MDA-MB-231; test: Cytotoxicity against human MDA-MB-231 cells harboring p53 R280K mutant assessed as reduction in cell viability after 72 hrs by CellTiter 96 AQueous one solution cell proliferation assay; format: cell-based; settings: MDA-MB-231, 72 h; procedure, shortened: as §1

Which IC50 does the source give for C=CC(C)(C)c1[nH]c2ccccc2c1C[C@H](NC(=O)[C@@H](O)Cc1ccccc1)C(=O)O here?
The IC50 was > 50 µM.

With C=CC(C)(C)[C@]1(C[C@H](NC(=O)[C@@H](O)Cc2ccccc2)C(=O)O)C(=O)Nc2c(O)cccc21 as the molecule, how does the IC50 read?
The IC50 was > 50 µM.

For C=CC(C)(C)[C@]12Nc3c(O)cccc3[C@@]1(O)C[C@H]1C(=O)O[C@@H](Cc3ccccc3)C(=O)N12, which IC50 is on record?
The IC50 was > 50 µM.

test system: HCT-116; test: Cytotoxicity against human HCT116 cells harboring wild type p53 assessed as reduction in cell viability after 72 hrs by CellTiter 96 AQueous one solution cell proliferation assay; format: cell-based; settings: HCT-116, 72 h; procedure, shortened: as §1

For C=CC(C)(C)c1[nH]c2ccccc2c1C[C@H](NC(=O)[C@@H](O)Cc1ccccc1)C(=O)O, which IC50 is on record?
The IC50 was > 50 µM.

How did the IC50 turn out when C=CC(C)(C)[C@]1(C[C@H](NC(=O)[C@@H](O)Cc2ccccc2)C(=O)O)C(=O)Nc2c(O)cccc21 was run?
The IC50 was > 50 µM.

For C=CC(C)(C)[C@]12Nc3c(O)cccc3[C@@]1(O)C[C@H]1C(=O)O[C@@H](Cc3ccccc3)C(=O)N12, which IC50 is on record?
Its IC50 is > 50 µM.

test system: MDA-MB-231; test: Potentiation of doxorubicin-induced cytotoxicity against p53 CRISPR-Cas9 knockout human MDA-MB-231 cells assessed as decrease in cell viability at 10 uM after 72 hrs by CellTiter 96 AQueous one solution cell proliferation assay; format: functional, cell-based; settings: not given; procedure, shortened: as §2

For C=CC(C)(C)c1[nH]c2ccccc2c1C[C@H](NC(=O)[C@@H](O)Cc1ccccc1)C(=O)O, which Activity is on record?
Its Activity is “Active”.

Which Activity does the source give for C=CC(C)(C)[C@]1(C[C@H](NC(=O)[C@@H](O)Cc2ccccc2)C(=O)O)C(=O)Nc2c(O)cccc21 here?
Its Activity is “Active”.

Which Activity does the source give for C=CC(C)(C)[C@]12Nc3c(O)cccc3[C@@]1(O)C[C@H]1C(=O)O[C@@H](Cc3ccccc3)C(=O)N12 here?
The Activity was “Active”.

test system: A549; test: Inhibition of calcein-AM efflux in human A549 cells at 10 uM after 1 hr by fluorescence assay; format: functional, cell-based; settings: not given
Procedure, shortened: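 Vybrant multidrug resistance kit: 500 000 cells/well cultured overnight, triplicate cultures pretreated 1 h with compound (verapamil 50 μg/mL, cyclosporine A 25 μg/mL as positive controls), then 0.25 μM calcein-AM for 30 min. Cells washed twice in cold medium; intracellular calcein fluorescence read at ex 494/em 517 nm, expressed as percent calcein retention.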

C=CC(C)(C)c1[nH]c2ccccc2c1C[C@H](NC(=O)[C@@H](O)Cc1ccccc1)C(=O)O was tested. Which inhibition did it give?
Its inhibition is “Active”.

How did the inhibition turn out when C=CC(C)(C)[C@]1(C[C@H](NC(=O)[C@@H](O)Cc2ccccc2)C(=O)O)C(=O)Nc2c(O)cccc21 was run?
Its inhibition is “Active”.

How did the inhibition turn out when C=CC(C)(C)[C@]12Nc3c(O)cccc3[C@@]1(O)C[C@H]1C(=O)O[C@@H](Cc3ccccc3)C(=O)N12 was run?
The inhibition was “Active”.

test system: A549; test: Cytotoxicity against human A549 cells assessed as reduction in cell viability after 72 hrs by CellTiter 96 AQueous one solution cell proliferation assay; format: cell-based; settings: A549, 72 h; procedure, shortened: as §1

Which IC50 does the source give for C=CC(C)(C)c1[nH]c2ccccc2c1C[C@H](NC(=O)[C@@H](O)Cc1ccccc1)C(=O)O here?
The IC50 was > 50 µM.

C=CC(C)(C)[C@]1(C[C@H](NC(=O)[C@@H](O)Cc2ccccc2)C(=O)O)C(=O)Nc2c(O)cccc21 was tested. Which IC50 did it give?
Its IC50 is > 50 µM.

With C=CC(C)(C)[C@]12Nc3c(O)cccc3[C@@]1(O)C[C@H]1C(=O)O[C@@H](Cc3ccccc3)C(=O)N12 as the molecule, how does the IC50 read?
The IC50 was > 50 µM.

species on record: Homo sapiens; test: Inhibition of Pgp in human A549/DXR cells assessed as reduction in calcein-AM efflux after 1 hr by fluorescence assay; settings: not given

For C=CC(C)(C)c1[nH]c2ccccc2c1C[C@H](NC(=O)[C@@H](O)Cc1ccccc1)C(=O)O, which inhibition is on record?
The inhibition was “Dose-dependent effect”.

With C=CC(C)(C)[C@]1(C[C@H](NC(=O)[C@@H](O)Cc2ccccc2)C(=O)O)C(=O)Nc2c(O)cccc21 as the molecule, how does the inhibition read?
The inhibition was “Dose-dependent effect”.

How did the inhibition turn out when C=CC(C)(C)[C@]12Nc3c(O)cccc3[C@@]1(O)C[C@H]1C(=O)O[C@@H](Cc3ccccc3)C(=O)N12 was run?
Its inhibition is “Dose-dependent effect”.
